These results are taken from ChEMBL document CHEMBL1138614, “Synthesis and antibacterial activities of novel oxazolidinones having spiro[2,4]heptane moieties” (2009).

Holding throughout (type): functional
The test system of assay [1] is Enterococcus. Put plainly: Antibacterial activity against vancomycin-resistant Enterococcus 6 after 18 to 20 hrs by agar dilution method. The essentials: (§1)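 Agar dilution MIC on test agar. Bacteria grown overnight in tryptosoy broth, diluted in the same broth to about 10⁶ cells/mL, then applied with an inoculating device onto agar holding serial twofold dilutions of compound. Plates incubated at 37 °C for 18–20 h. MIC taken as the lowest concentration visibly inhibiting growth, in µg/ml.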
On the technique in general: In agar dilution, organisms are placed on agar that contains the substance at set levels.

In assay [2] the test system is Enterococcus faecium. Nature of the assay: Antibacterial activity against Enterococcus faecium C803 after 18 to 20 hrs by agar dilution method. In a few lines:
as §1

The subject of another assay is Streptococcus agalactiae. Put plainly: Antibacterial activity against Streptococcus agalactiae ATCC 2901 after 18 to 20 hrs by agar dilution method. The essentials: (§2)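 Agar dilution: bacteria grown overnight in tryptosoy broth and diluted in the same broth to about 10⁶ cells/mL. A multipoint inoculating device spotted them onto test agar carrying serial twofold dilutions of compound. Plates were held at 37 °C for 18–20 h. MIC (µg/ml) was read as the lowest concentration giving visible inhibition of growth.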

A further assay has as its system Streptococcus pneumoniae. Nature of the assay: Antibacterial activity against Streptococcus pneumoniae C402 after 18 to 20 hrs by agar dilution method. The essentials: as §2
In assay [3] the test system is Enterococcus. Put plainly: Antibacterial activity against vancomycin-resistant Enterococcus 2 after 18 to 20 hrs by agar dilution method. The essentials: as §1
In another assay the test system is Streptococcus pyogenes. Nature of the assay: Antibacterial activity against Streptococcus pyogenes ATCC 8736 after 18 to 20 hrs by agar dilution method. The essentials: as §2
The subject of assay [4] is Enterococcus faecalis. Nature of the assay: Antibacterial activity against vancomycin-resistant Enterococcus faecalis after 18 to 20 hrs by agar dilution method. The essentials: as §1
The test system of assay [5] is Enterococcus. Nature of the assay: Antibacterial activity against vancomycin-resistant Enterococcus 3 after 18 to 20 hrs by agar dilution method. In a few lines: as §1
Another assay deals with Staphylococcus. Nature of the assay: Antibacterial activity against Coagulase negative Staphylococcus after 18 to 20 hrs by agar dilution method. The essentials:
as §2

Assay [6] has as its system Enterococcus faecium. Nature of the assay: Antibacterial activity against vancomycin-resistant Enterococcus faecium after 18 to 20 hrs by agar dilution method. The essentials: as §1
For assay [7], the system named is Staphylococcus aureus. Put plainly: Antibacterial activity against methicillin-resistant Staphylococcus aureus after 18 to 20 hrs by agar dilution method. The essentials: as §1
The test system of assay [8] is Enterococcus. Nature of the assay: Antibacterial activity against vancomycin-resistant Enterococcus 1 after 18 to 20 hrs by agar dilution method. The essentials:
as §1

In a further assay the test system is Haemophilus influenzae. Put plainly: Antibacterial activity against Haemophilus influenzae after 18 to 20 hrs by agar dilution method. In a few lines:
as §2

For assay [9], the system named is Enterococcus faecalis. Nature of the assay: Antibacterial activity against Enterococcus faecalis C474 after 18 to 20 hrs by agar dilution method. The essentials:
as §2

The subject of assay [10] is Enterococcus. Nature of the assay: Antibacterial activity against vancomycin-resistant Enterococcus 4 after 18 to 20 hrs by agar dilution method. The essentials:
as §1

Assay [11] relates to Enterococcus. Nature of the assay: Antibacterial activity against vancomycin-resistant Enterococcus 5 after 18 to 20 hrs by agar dilution method. In a few lines:
as §1

Assay [12] relates to Staphylococcus aureus. Put plainly: Antibacterial activity against Staphylococcus aureus C463 after 18 to 20 hrs by agar dilution method. The essentials: as §1

≈ marks a conversion by molar mass, not a printed value.

`CC(=O)NC[C@H]1CN(c2ccc(N3CC(N)C4(CC4)C3)c(F)c2)C(=O)O1` (stereo not given in full): the MIC worked out at 12.5 µg/mL (≈ 34.5 µM) in the assay on Enterococcus [1]; 6.25 µg/mL (≈ 17.2 µM) in the assay on Enterococcus faecium [2]; 6.25 µg/mL (≈ 17.2 µM) against Streptococcus agalactiae; 6.25 µg/mL (≈ 17.2 µM) in the assay with Streptococcus pneumoniae; 6.25 µg/mL (≈ 17.2 µM) in the assay with Enterococcus [3]; 6.25 µg/mL (≈ 17.2 µM) against Streptococcus pyogenes. Further, the MIC turned out to be 12.5 µg/mL (≈ 34.5 µM) against Enterococcus faecalis [4]; 6.25 µg/mL (≈ 17.2 µM) against Enterococcus [5]; 6.25 µg/mL (≈ 17.2 µM) in the assay on Staphylococcus; 6.25 µg/mL (≈ 17.2 µM) in the assay on Enterococcus faecium [6]; 6.25 µg/mL (≈ 17.2 µM) with Staphylococcus aureus [7]; 12.5 µg/mL (≈ 34.5 µM) against Enterococcus [8]. Moreover, the MIC with Haemophilus influenzae, in the assay on Enterococcus faecalis [9], with Enterococcus [10], in the assay with Enterococcus [11] and in the assay on Staphylococcus aureus [12] was 6.25 µg/mL (≈ 17.2 µM) in each case.
`CC(=O)NC[C@H]1CN(c2ccc(N3CC(O)C4(CC4)C3)c(F)c2)C(=O)O1` (stereo not given in full): the MIC in the assay on Enterococcus [1] is 3.12 µg/mL (≈ 8.59 µM); against Enterococcus faecium [2], 6.25 µg/mL (≈ 17.2 µM); in the assay with Streptococcus agalactiae, 6.25 µg/mL (≈ 17.2 µM); against Streptococcus pneumoniae, 3.12 µg/mL (≈ 8.59 µM); in the assay with Enterococcus [3], 6.25 µg/mL (≈ 17.2 µM); against Streptococcus pyogenes it was 6.25 µg/mL (≈ 17.2 µM). Moreover, the MIC in the assay on Enterococcus faecalis [4] is 6.25 µg/mL (≈ 17.2 µM); in the assay with Enterococcus [5], 6.25 µg/mL (≈ 17.2 µM); with Staphylococcus it was 12.5 µg/mL (≈ 34.4 µM); against Enterococcus faecium [6], 6.25 µg/mL (≈ 17.2 µM); against Staphylococcus aureus [7], 6.25 µg/mL (≈ 17.2 µM); with Enterococcus [8] it was 3.12 µg/mL (≈ 8.59 µM). The MIC in the assay on Haemophilus influenzae was 6.25 µg/mL (≈ 17.2 µM); in the assay with Enterococcus faecalis [9], 12.5 µg/mL (≈ 34.4 µM); in the assay on Enterococcus [10], 6.25 µg/mL (≈ 17.2 µM); against Enterococcus [11], 6.25 µg/mL (≈ 17.2 µM); against Staphylococcus aureus [12], 12.5 µg/mL (≈ 34.4 µM).
On to `CC(=O)NC[C@H]1CN(c2ccc(N3C/C(=N\O)C4(CC4)C3)c(F)c2)C(=O)O1`, for which the MIC with Enterococcus [1] was 12.5 µg/mL (≈ 33.2 µM); in the assay with Enterococcus faecium [2] it was 12.5 µg/mL (≈ 33.2 µM); against Streptococcus agalactiae it was 6.25 µg/mL (≈ 16.6 µM); against Streptococcus pneumoniae, 12.5 µg/mL (≈ 33.2 µM); against Enterococcus [3] it was 6.25 µg/mL (≈ 16.6 µM); against Streptococcus pyogenes it was 6.25 µg/mL (≈ 16.6 µM). Moreover, the MIC with Enterococcus faecalis [4] was 12.5 µg/mL (≈ 33.2 µM); against Enterococcus [5], 6.25 µg/mL (≈ 16.6 µM); in the assay with Staphylococcus, 25 µg/mL (≈ 66.4 µM); against Enterococcus faecium [6], 12.5 µg/mL (≈ 33.2 µM); with Staphylococcus aureus [7] it was 12.5 µg/mL (≈ 33.2 µM); against Enterococcus [8], 12.5 µg/mL (≈ 33.2 µM). In addition, the MIC came to 12.5 µg/mL (≈ 33.2 µM) with Haemophilus influenzae; 25 µg/mL (≈ 66.4 µM) in the assay on Enterococcus faecalis [9]; 6.25 µg/mL (≈ 16.6 µM) in the assay with Enterococcus [10]; 6.25 µg/mL (≈ 16.6 µM) in the assay with Enterococcus [11]; 12.5 µg/mL (≈ 33.2 µM) against Staphylococcus aureus [12].
Take `CCCO/N=C1\CN(c2ccc(N3C[C@H](CNC(C)=O)OC3=O)cc2F)CC12CC2`: the MIC with Enterococcus [1], in the assay with Enterococcus faecium [2], in the assay with Streptococcus agalactiae, in the assay on Streptococcus pneumoniae, against Enterococcus [3] and against Streptococcus pyogenes was 12.5 µg/mL (≈ 29.9 µM) in each case. Also, the MIC against Enterococcus faecalis [4] was determined as 25 µg/mL (≈ 59.7 µM); against Enterococcus [5], 12.5 µg/mL (≈ 29.9 µM); against Staphylococcus it was 12.5 µg/mL (≈ 29.9 µM); against Enterococcus faecium [6], 12.5 µg/mL (≈ 29.9 µM); in the assay with Staphylococcus aureus [7], 12.5 µg/mL (≈ 29.9 µM); in the assay with Enterococcus [8], 12.5 µg/mL (≈ 29.9 µM). Besides, the MIC against Haemophilus influenzae came to 25 µg/mL (≈ 59.7 µM); against Enterococcus faecalis [9], 25 µg/mL (≈ 59.7 µM); in the assay on Enterococcus [10] it was 12.5 µg/mL (≈ 29.9 µM); with Enterococcus [11], 12.5 µg/mL (≈ 29.9 µM); with Staphylococcus aureus [12], 25 µg/mL (≈ 59.7 µM).
In the case of `CC(=O)NC[C@H]1CN(c2ccc(N3CC(F)C4(CC4)C3)c(F)c2)C(=O)O1` (stereo not given in full), the MIC with Enterococcus [1] amounted to 1.56 µg/mL (≈ 4.27 µM); against Enterococcus faecium [2] it was 0.78 µg/mL (≈ 2.13 µM); in the assay with Streptococcus agalactiae, 0.78 µg/mL (≈ 2.13 µM); with Streptococcus pneumoniae it was 1.56 µg/mL (≈ 4.27 µM); against Enterococcus [3] it was 1.56 µg/mL (≈ 4.27 µM); in the assay with Streptococcus pyogenes, 1.56 µg/mL (≈ 4.27 µM). The MIC in the assay on Enterococcus faecalis [4] is 1.56 µg/mL (≈ 4.27 µM); against Enterococcus [5], 3.12 µg/mL (≈ 8.54 µM); in the assay on Staphylococcus it was 3.12 µg/mL (≈ 8.54 µM); against Enterococcus faecium [6] it was 1.56 µg/mL (≈ 4.27 µM); with Staphylococcus aureus [7], 0.78 µg/mL (≈ 2.13 µM); with Enterococcus [8] it was 1.56 µg/mL (≈ 4.27 µM). In addition, the MIC against Haemophilus influenzae is 0.39 µg/mL (≈ 1.07 µM); in the assay on Enterococcus faecalis [9], 1.56 µg/mL (≈ 4.27 µM); in the assay with Enterococcus [10], 0.78 µg/mL (≈ 2.13 µM); with Enterococcus [11] it was 0.78 µg/mL (≈ 2.13 µM); with Staphylococcus aureus [12], 3.12 µg/mL (≈ 8.54 µM).
